From ChEMBL document CHEMBL4145451, “1,3,5-triazaspiro[5.5]undeca-2,4-dienes as selective Mycobacterium tuberculosis dihydrofolate reductase inhibitors with potent whole cell activity” (Eur J Med Chem, 2018) come the findings set out here.

Molecules are shown by their SMILES.

The subject of assay [1] is Mycobacterium tuberculosis. Description: Ratio of MIC90 for Mycobacterium bovis BCG over-expressing DHFR to MIC90 for Mycobacterium bovis BCG. The assay is classed as functional, variant bovis BCG.
The subject of assay [2] is Mycobacterium tuberculosis. Briefly: Antimycobacterial activity against Mycobacterium bovis BCG at 25 uM after 10 days by broth dilution method relative to control. The assay is classed as functional, variant bovis BCG. (In general: Dilution methods test growth across graded concentrations, often in twofold steps.)
Assay [3] deals with Mycobacterium tuberculosis. Description: Antimycobacterial activity against Mycobacterium bovis BCG after 10 days by broth dilution method. The assay is classed as functional. The note with it: variant bovis BCG, 240 h. The gist of the method: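 Broth microdilution. Mid-log cultures (OD600 0.4–0.6) were diluted and added to 2-fold serial compound dilutions in DMSO, giving a final 5 × 10^5 CFU/mL in 7H9-albumin-dextrose-catalase-glycerol-Tween 80. Plates were sealed and incubated at 37 °C for 10 days with shaking at 80 rpm. OD600 was read; MIC50 and MIC90 are the lowest concentrations giving 50% and 90% growth inhibition. Rifampicin and DMSO served as controls. Means of 3 independent experiments.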

For `Nc1ccc(C(=O)O)c(O)c1` [AMINOSALICYLIC ACID], in assay [1], the Ratio amounted to 16.

Compound `Cl.NC1=NC2(CCCCC2)N(Cc2cn(CCOc3ccc4ccc(=O)oc4c3)nn2)C(N)=N1` yielded an Activity in assay [2] of 5.8%.

Turning to `Cl.NC1=NC2(CCCCC2)N(Cc2cn(CCCCCOc3ccc4oc(=O)ccc4c3)nn2)C(N)=N1`, the Activity in assay [2] was 6.7%.

In turn, `Cl.NC1=NC2(CCCCC2)N(Cc2cn(CCCOc3ccc4ccc(=O)oc4c3)nn2)C(N)=N1` yielded an Activity in assay [2] of 7.8%.

In assay [2], `Cl.NC1=NC2(CCCCC2)N(Cc2cn(CCc3ccccc3)nn2)C(N)=N1` yielded an Activity of 4.7%.

By MIC50 is commonly meant an inhibitory concentration at the 50% level, which refers to growth in some studies and to a panel of isolates in others. Read a low MIC50 as higher susceptibility. A word on the MIC90: it is an inhibitory concentration at the 90% level, which refers to growth in some studies and to a panel of isolates in others. Low readings indicate higher susceptibility, high ones lower susceptibility. For the compound `Cl.NC1=NC2(CCCCC2)N(c2ccc(OCc3cn(CCCCOc4ccc5ccc(=O)oc5c4)nn3)cc2)C(N)=N1`, in assay [2], the Activity is on record as 92.1%. Further, in assay [3], the MIC50 was in the range of 0.01 to 0.02 µM and the MIC90 is 0.1 µM. The Ratio in assay [1] is 25 - 30.

As to `Cl.NC1=NC2(CCCCC2)N(c2ccc(OCc3cn(CCCOc4ccc5ccc(=O)oc5c4)nn3)cc2)C(N)=N1`, the Activity in assay [2] was found to be 88.4%. For the same compound, in assay [3], the MIC50 turned out to be 0.02 µM and the MIC90 was determined as 0.2 µM. Also, the Ratio in assay [1] is listed as 25 - 30.

`Cl.NC1=NC2(CCCCC2)N(c2ccc(OCc3cn(CCOc4ccc5ccc(=O)oc5c4)nn3)cc2)C(N)=N1`: the Activity in assay [2] turned out to be 84.8%. In assay [3], this compound returned an MIC50 of 0.2 µM and an MIC90 of 1.56 µM.

On to `Cl.NC1=NC2(CCCCC2)N(Cc2cn(CC(=O)c3ccccc3)nn2)C(N)=N1`, for which the Activity in assay [2] came to 3.4%.

Consider `Cl.NC1=NC2(CCCCC2)N(c2ccc(OCc3cn(Cc4ccccc4)nn3)cc2)C(N)=N1`, for which, in assay [2], the Activity came to 61.7%. For the same compound, in assay [3], the MIC50 came out at 19.2 µM and the MIC90 is more than 100 µM.

Consider `Cl.NC1=NC2(CCCCC2)N(c2ccc(OCc3cn(CCCc4ccccc4)nn3)cc2)C(N)=N1`, for which the Activity in assay [2] came out at 67.8%. In assay [3], this compound showed an MIC50 of 20.7 µM and an MIC90 of more than 100 µM.

For the compound `Cl.NC1=NC2(CCCCC2)N(Cc2cn(CCCc3ccccc3)nn2)C(N)=N1`, the Activity in assay [2] is reported as 5.4%.

As to `Cl.NC1=NC2(CCCCC2)N(c2ccc(OCc3cn(CC(=O)c4ccccc4)nn3)cc2)C(N)=N1`, in assay [2], the Activity was 12.8%.

For the compound `Cl.NC1=NC2(CCCCC2)N(c2ccc(OCc3cn(CCc4ccccc4)nn3)cc2)C(N)=N1`, the Activity in assay [2] is on record as 25.6%.

In the case of `Cl.NC1=NC2(CCCCC2)N(Cc2cn(Cc3ccccc3)nn2)C(N)=N1`, the Activity in assay [2] was 4.5%.
